Measured values from article PMC3064798 (Nucleic Acids Research, 2011).
Residue numbers refer to the chain shown, from its start. “Also recorded” adds a separate entry of the source.

How the values were obtained:
Therminator polymerase = target: T1, Therminator polymerase (Thermococcus sp., UniProt Q56366, A485L/D141A/E143A); test: PEP; format: biochemical; conditions: for Incorporation bias (analog IC50/HOMedUTP IC50): Therminator
T1 sequence (Q56366 1-775 D141A/E143A/A485L): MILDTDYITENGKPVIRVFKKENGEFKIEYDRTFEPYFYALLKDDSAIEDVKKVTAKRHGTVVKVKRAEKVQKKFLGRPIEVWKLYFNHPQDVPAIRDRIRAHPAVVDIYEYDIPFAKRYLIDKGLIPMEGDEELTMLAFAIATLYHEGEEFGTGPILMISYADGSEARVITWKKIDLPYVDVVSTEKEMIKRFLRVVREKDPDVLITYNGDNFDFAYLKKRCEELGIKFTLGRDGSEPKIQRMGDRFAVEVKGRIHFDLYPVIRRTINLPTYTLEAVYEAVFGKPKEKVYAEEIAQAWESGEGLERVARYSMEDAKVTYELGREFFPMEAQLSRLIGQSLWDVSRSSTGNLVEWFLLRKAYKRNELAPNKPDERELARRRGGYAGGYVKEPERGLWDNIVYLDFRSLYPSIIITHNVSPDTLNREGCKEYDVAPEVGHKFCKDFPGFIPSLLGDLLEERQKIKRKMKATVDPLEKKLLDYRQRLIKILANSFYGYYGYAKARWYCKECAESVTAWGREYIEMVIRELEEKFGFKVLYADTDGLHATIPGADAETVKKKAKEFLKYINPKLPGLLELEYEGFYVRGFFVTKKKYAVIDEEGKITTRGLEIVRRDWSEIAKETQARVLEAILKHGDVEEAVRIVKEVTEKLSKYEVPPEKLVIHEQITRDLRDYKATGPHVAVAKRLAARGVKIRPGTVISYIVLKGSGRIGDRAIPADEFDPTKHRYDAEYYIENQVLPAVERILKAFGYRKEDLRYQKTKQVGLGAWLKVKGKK
Procedure, shortened: (§1)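 Polymerase end-point assay for single-base incorporation. 5 nM BODIPY-FL-labelled primer-1 was hybridised to 40 nM oligoTemplate-4, with the interrogation base complementary to dU. Absence of a +1 band on the 377 gel image at 100 μM counts as not active. IC50 was averaged from triplicates ± 1 SD. Incorporation bias is the analog IC50 divided by the natural-nucleotide (HOMedUTP) IC50.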

[1] = Photochemical cleavage studies; format: physicochemical; conditions: for DT50 values (time at which 50% of 2-nitrobenzyl groups were photochemically cleaved): 365 nm UV, incorporated in primer-1/oligoTemplate-4; for DT50 in sodium azide compared with the FBD solution: 50 mM sodium azide vs FBD; for DT50 faster than the parent dU.I analog: azide solution
Procedure, shortened: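 Analogs (100 nM final) were incorporated as in PEP on BODIPY-FL primer-1/oligoTemplate-4 (10 nM/80 nM). Reactions were quenched in FBD solution (20% formamide, 10 mM Na2EDTA pH 8.0, Blue Dextran) or 50 mM sodium azide. Samples were irradiated at 365 nm for various times, then iced, mixed with formamide stop solution and run on an AB 377 sequencer. DT50 is the time for 50% cleavage, from triplicates ± 1 SD.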

[2] = target: T2, Therminator II polymerase (Thermococcus sp., UniProt Q56366, A485L/D141A/E143A/Y409V); test: PEP; format: biochemical; conditions: for Incorporation bias (analog IC50/HOMedUTP IC50): Therminator II
T2 sequence (Q56366 1-775 D141A/E143A/Y409V/A485L): T1 sequence (Q56366 1-775 D141A/E143A/A485L) with Y409V
Procedure, shortened: as §1

Bst polymerase = target: T3, Bst polymerase (Geobacillus stearothermophilus, UniProt P52026); test: PEP; format: biochemical
T3 sequence (P52026 1-876): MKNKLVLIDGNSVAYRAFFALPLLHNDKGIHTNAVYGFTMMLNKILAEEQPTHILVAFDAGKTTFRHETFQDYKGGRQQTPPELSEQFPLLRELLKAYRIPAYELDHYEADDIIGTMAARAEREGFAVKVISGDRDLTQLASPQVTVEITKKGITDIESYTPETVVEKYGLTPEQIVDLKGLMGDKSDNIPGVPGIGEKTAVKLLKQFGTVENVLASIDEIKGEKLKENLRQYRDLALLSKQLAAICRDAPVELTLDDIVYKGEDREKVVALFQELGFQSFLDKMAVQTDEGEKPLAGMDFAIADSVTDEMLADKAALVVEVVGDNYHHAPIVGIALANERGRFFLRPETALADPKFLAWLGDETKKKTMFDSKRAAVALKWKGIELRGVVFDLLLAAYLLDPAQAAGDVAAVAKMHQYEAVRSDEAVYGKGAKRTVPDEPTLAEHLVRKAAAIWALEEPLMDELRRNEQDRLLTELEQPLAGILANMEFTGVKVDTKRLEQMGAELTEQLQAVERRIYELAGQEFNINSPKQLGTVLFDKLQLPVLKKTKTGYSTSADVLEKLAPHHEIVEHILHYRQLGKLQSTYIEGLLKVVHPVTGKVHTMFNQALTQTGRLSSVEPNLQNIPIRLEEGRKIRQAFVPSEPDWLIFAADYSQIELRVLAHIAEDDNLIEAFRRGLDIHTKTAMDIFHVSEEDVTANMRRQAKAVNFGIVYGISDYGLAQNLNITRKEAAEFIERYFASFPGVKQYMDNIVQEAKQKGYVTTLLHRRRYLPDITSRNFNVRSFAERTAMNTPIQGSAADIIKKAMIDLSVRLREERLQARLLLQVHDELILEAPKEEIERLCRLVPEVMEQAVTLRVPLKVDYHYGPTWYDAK
Procedure, shortened: as §1

TaqFS polymerase = TaqFS polymerase (Thermus aquaticus, UniProt P19821, F667Y/G46D); test: PEP; format: biochemical; conditions: for IC50 values (activity in words): TaqFS, Not Active = no visible +1 band in 377 gel image at 100 μM
Procedure, shortened: as §1

Sequence of TaqFS polymerase (P19821 whole entry G46D/F667Y): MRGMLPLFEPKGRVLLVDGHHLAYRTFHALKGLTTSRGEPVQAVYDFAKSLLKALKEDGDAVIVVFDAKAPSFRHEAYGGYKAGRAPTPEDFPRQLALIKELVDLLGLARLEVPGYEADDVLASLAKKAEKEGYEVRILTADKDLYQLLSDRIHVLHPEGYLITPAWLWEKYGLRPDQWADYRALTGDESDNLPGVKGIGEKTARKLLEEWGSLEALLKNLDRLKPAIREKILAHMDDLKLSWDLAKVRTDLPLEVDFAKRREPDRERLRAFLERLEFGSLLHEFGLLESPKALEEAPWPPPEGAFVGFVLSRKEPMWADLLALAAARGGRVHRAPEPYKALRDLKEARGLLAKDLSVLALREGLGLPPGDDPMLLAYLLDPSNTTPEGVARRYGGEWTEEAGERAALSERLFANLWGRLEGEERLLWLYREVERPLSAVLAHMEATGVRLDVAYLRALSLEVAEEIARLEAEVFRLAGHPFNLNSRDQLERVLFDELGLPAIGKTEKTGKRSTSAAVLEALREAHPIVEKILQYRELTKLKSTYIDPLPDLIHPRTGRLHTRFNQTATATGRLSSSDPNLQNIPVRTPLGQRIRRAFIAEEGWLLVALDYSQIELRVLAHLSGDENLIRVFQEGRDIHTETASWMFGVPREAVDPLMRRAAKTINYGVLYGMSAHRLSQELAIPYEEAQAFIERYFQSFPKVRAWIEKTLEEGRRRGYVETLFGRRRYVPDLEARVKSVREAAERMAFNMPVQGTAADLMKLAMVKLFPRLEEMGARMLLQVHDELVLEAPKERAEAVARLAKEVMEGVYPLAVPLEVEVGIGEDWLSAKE

Compound	Incorporation bias (analog IC50/HOMedUTP IC50) (Therminator polymerase)	DT50 values (time at which 50% of 2-nitrobenzyl groups were photochemically cleaved) ([1]; 50 mM NaN3)	DT50 in sodium azide compared with the FBD solution [1]	DT50 values (time at which 50% of 2-nitrobenzyl groups were photochemically cleaved) ([1]; FBD solution)	DT50 faster than the parent dU.I analog [1]	IC50 [2]	Incorporation bias (analog IC50/HOMedUTP IC50) [2]	IC50 (Bst polymerase)	Incorporation bias (analog IC50/HOMedUTP IC50) (Bst polymerase; Bst)	IC50 values (activity in words) (TaqFS polymerase)	IC50 values (activity in words) (Bst polymerase; Bst, Not Active = no visible +1 band in 377 gel image at 100 μM)	IC50 (Therminator polymerase)	IC50 (TaqFS polymerase)
CC(OCc1cn([C@H]2C[C@H](O)[C@@H](COP(=O)(O)OP(=O)(O)OP(=O)(O)O)O2)c(=O)[nH]c1=O)c1ccccc1[N+](=O)[O-] (mixture of isomers) [dU.II, 5-[1-(2-Nitrophenyl)ethyloxy]methyl-2'-deoxyuridine-5’-triphosphate]	1.0	2.0 ± 0.1 s	approximately three-fold lower	7.4 ± 1.2 s	33-60%	0.014 ± 0.001 µM	1.9	3.5 ± 0.2 µM	1600	no activity at all	–	–	–
CC(C)C(OCc1cn([C@H]2C[C@H](O)[C@@H](COP(=O)(O)OP(=O)(O)OP(=O)(O)O)O2)c(=O)[nH]c1=O)c1ccccc1[N+](=O)[O-] (mixture of isomers) [dU.III, 5-[1-(2-Nitrophenyl)-2-methyl-propyloxy]methyl-2'-deoxyuridine-5’-triphosphate]	1.4	2.4 ± 0.2 s	approximately three-fold lower	8.8 ± 0.8 s	33-60%	0.14 ± 0.01 µM	20	–	–	none of the Family A polymerases showed any activity	none of the Family A polymerases showed any activity; also recorded: Not Active^a	–	–
O=c1[nH]c(=O)n([C@H]2C[C@H](O)[C@@H](COP(=O)(O)OP(=O)(O)OP(=O)(O)O)O2)cc1COCc1ccccc1[N+](=O)[O-] [dU.I, 5-(2-Nitrobenzyloxy)methyl-2'-deoxyuridine-5’-triphosphate]	1.1	3.2 ± 0.1 s	approximately three-fold lower	8.7 ± 0.9 s	–	0.0057 ± 0.0004 µM	0.8	0.098 ± 0.013 µM	45	–	–	0.0018 ± 0.0001 µM	25 µM
